# Data published in ChEMBL document CHEMBL1138050, “Furan-2-ylmethylene thiazolidinediones as novel, potent, and selective inhibitors of phosphoinositide 3-kinase gamma” (J Med Chem, 2006).
# pIC50: −log10 of the molar value.
# What was measured:
# [1] = target: Serine/threonine-protein kinase D1 (Homo sapiens) (UniProt Q15139); assay: Residual activity at human PKCmu at 10 uM in presence of 10 uM ATP relative to control
# Procedure, shortened: (§1)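 Single-concentration counter-screen across a panel of 80 Ser/Thr and Tyr protein kinases. Compound was tested at 10 µM with ATP at 10 µM. Activity remaining in each kinase is expressed relative to control.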
# [2] = target: Cyclin-dependent kinase 5/CDK5 activator 1 (Homo sapiens) (UniProt Q00535+Q15078); assay: Residual activity at human CDK5/p35 at 10 uM in presence of 10 uM ATP relative to control; assay type: protein-complex assay
# Procedure, shortened: (§2)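 Panel of Ser/Thr and Tyr protein kinases, each tested with 10 µM compound in the presence of 10 µM ATP; activity expressed relative to control.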
# [3] = target: Tyrosine-protein kinase Fyn (Homo sapiens) (UniProt P06241); assay: Residual activity at human FYN at 10 uM in presence of 10 uM ATP relative to control; procedure, shortened: as §2
# [4] = target: Platelet-derived growth factor receptor beta (Homo sapiens) (UniProt P09619); assay: Residual activity at human PDGFRbeta at 10 uM in presence of 10 uM ATP relative to control; procedure, shortened: as §1
# [5] = target: Protein kinase C delta type (Homo sapiens) (UniProt Q05655); assay: Residual activity at human PKCdelta at 10 uM in presence of 10 uM ATP relative to control; procedure, shortened: as §1
# [6] = target: Mitogen-activated protein kinase 9 (Homo sapiens) (UniProt P45984); assay: Residual activity at human JNK2-alpha-2 at 10 uM in presence of 10 uM ATP relative to control; procedure, shortened: as §1
# [7] = target: Tyrosine-protein kinase Lck (Homo sapiens) (UniProt P06239); assay: Residual activity at human Lck at 10 uM in presence of 10 uM ATP relative to control; procedure, shortened: as §1
# [8] = target: Tyrosine-protein kinase ZAP-70 (Homo sapiens) (UniProt P43403); assay: Residual activity at human ZAP70 at 10 uM in presence of 10 uM ATP relative to control; procedure, shortened: as §1
# [9] = tested on: THP-1; assay: Inhibition of CSF-1-induced PKB/Akt phosphorylation in THP1 cells; settings: Homo sapiens
# [10] = target: Tyrosine-protein kinase Lyn (Homo sapiens) (UniProt P07948); assay: Residual activity at human Lyn at 10 uM in presence of 10 uM ATP relative to control; procedure, shortened: as §1
# [11] = target: RAC-beta serine/threonine-protein kinase (Homo sapiens) (UniProt P31751); assay: Residual activity at human PKBbeta at 10 uM in presence of 10 uM ATP relative to control; procedure, shortened: as §1
# [12] = target: T1, Phosphatidylinositol 4,5-bisphosphate 3-kinase catalytic subunit delta isoform (Homo sapiens, UniProt O00329); assay: Inhibition of human PI3Kdelta
# T1 sequence (O00329 whole entry): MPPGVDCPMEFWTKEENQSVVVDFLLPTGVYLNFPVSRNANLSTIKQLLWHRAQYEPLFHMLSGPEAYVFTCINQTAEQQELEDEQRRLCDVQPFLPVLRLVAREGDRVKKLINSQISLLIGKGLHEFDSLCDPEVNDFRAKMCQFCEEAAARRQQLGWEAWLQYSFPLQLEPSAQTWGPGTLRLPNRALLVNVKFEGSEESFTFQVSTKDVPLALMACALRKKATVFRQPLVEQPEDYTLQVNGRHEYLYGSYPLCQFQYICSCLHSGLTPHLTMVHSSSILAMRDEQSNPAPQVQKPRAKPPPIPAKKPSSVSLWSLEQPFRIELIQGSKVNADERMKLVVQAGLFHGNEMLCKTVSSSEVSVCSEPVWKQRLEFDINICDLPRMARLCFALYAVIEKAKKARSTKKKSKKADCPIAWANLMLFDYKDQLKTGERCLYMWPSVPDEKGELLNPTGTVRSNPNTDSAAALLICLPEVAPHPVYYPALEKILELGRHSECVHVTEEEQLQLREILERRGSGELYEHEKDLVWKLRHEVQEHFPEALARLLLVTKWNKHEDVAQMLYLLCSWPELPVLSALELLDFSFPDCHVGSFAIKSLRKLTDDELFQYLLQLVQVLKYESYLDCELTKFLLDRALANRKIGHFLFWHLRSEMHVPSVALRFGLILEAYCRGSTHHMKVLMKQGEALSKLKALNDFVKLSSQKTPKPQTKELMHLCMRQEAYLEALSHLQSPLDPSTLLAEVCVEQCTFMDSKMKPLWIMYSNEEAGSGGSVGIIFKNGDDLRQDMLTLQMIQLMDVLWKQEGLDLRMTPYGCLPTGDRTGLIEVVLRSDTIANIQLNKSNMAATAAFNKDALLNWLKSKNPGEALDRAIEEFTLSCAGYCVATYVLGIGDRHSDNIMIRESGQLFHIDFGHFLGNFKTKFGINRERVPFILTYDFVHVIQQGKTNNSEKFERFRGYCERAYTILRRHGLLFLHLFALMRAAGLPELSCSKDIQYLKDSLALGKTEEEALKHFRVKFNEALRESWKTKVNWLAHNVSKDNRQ
# [13] = target: Protein kinase C alpha type (Homo sapiens) (UniProt P17252); assay: Residual activity at human PKCalpha at 10 uM in presence of 10 uM ATP relative to control; procedure, shortened: as §1
# [14] = target: Tyrosine-protein kinase ABL1 (Homo sapiens) (UniProt P00519); assay: Residual activity at human Abl at 10 uM in presence of 10 uM ATP relative to control; procedure, shortened: as §2
# [15] = Cmax in rat at 10 mg/kg, iv; assay type: ADME, organism-based; parameters: dose 10 mg/kg, route intravenous; settings: in vivo
# Procedure, shortened: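 Rats given a single 10 mg/kg dose, intravenously or orally. The compound was given as its potassium salt, prepared with KOH in THF/water, for the in vivo work.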
# [16] = target: Mitogen-activated protein kinase 11 (Homo sapiens) (UniProt Q15759); assay: Residual activity at human SAPK2b at 10 uM in presence of 10 uM ATP relative to control; procedure, shortened: as §1
# [17] = target: CDK6/cyclin D3 (Homo sapiens) (UniProt P30281+Q00534); assay: Residual activity at human CDK6/CyclinD3 at 10 uM in presence of 10 uM ATP relative to control; assay type: protein-complex assay; procedure, shortened: as §2
# [18] = target: Tyrosine-protein kinase SYK (Homo sapiens) (UniProt P43405); assay: Residual activity at human Syk at 10 uM in presence of 10 uM ATP relative to control; procedure, shortened: as §1
# [19] = target: Tyrosine-protein kinase receptor UFO (Homo sapiens) (UniProt P30530); assay: Residual activity at human Axl at 10 uM in presence of 10 uM ATP relative to control; procedure, shortened: as §2
# [20] = target: Calcium/calmodulin-dependent protein kinase type IV (Homo sapiens) (UniProt Q16566); assay: Residual activity at human CaMK4 at 10 uM in presence of 10 uM ATP relative to control; procedure, shortened: as §2
# [21] = target: Glycogen synthase kinase-3 alpha (Homo sapiens) (UniProt P49840); assay: Residual activity at human GSK3alpha at 10 uM in presence of 10 uM ATP relative to control; procedure, shortened: as §2
# [22] = target: Cyclin-dependent kinase 7/ cyclin H (Homo sapiens) (UniProt P51946+P50613); assay: Residual activity at human CDK7/CyclinH/MAT1 at 10 uM in presence of 10 uM ATP relative to control; assay type: protein-complex assay; procedure, shortened: as §2
# Tyrosine-protein kinase ABL1 (Homo sapiens), sequence (P00519 whole entry): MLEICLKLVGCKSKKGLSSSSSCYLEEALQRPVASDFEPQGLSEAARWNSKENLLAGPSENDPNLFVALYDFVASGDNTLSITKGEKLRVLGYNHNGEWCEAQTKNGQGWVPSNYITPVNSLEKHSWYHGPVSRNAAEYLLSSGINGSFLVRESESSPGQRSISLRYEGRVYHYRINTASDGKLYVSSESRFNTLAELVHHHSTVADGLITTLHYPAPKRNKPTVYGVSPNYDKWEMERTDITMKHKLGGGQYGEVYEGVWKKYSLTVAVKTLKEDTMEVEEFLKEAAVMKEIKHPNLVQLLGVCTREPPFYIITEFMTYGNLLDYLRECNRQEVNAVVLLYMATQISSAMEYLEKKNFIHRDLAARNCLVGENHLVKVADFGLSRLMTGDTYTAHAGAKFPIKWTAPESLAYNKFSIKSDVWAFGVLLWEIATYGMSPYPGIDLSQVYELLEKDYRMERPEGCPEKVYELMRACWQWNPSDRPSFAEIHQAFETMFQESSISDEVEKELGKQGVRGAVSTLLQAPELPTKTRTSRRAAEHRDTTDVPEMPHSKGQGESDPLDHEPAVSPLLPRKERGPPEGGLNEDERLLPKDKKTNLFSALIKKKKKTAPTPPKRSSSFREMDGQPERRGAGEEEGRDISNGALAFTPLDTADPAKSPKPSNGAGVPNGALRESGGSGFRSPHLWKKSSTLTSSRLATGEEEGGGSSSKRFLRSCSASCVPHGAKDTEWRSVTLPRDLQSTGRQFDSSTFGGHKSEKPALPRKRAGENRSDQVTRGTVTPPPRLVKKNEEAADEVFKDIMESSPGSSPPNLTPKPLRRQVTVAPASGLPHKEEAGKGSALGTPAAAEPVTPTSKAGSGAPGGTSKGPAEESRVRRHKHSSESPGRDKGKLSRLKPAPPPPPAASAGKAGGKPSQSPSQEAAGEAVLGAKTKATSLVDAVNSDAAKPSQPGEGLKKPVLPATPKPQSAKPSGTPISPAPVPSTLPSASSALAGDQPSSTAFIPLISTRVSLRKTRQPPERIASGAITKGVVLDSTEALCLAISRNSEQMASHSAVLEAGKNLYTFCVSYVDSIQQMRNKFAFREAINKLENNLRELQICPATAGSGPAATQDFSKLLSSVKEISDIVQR
# Calcium/calmodulin-dependent protein kinase type IV (Homo sapiens), sequence (Q16566 whole entry): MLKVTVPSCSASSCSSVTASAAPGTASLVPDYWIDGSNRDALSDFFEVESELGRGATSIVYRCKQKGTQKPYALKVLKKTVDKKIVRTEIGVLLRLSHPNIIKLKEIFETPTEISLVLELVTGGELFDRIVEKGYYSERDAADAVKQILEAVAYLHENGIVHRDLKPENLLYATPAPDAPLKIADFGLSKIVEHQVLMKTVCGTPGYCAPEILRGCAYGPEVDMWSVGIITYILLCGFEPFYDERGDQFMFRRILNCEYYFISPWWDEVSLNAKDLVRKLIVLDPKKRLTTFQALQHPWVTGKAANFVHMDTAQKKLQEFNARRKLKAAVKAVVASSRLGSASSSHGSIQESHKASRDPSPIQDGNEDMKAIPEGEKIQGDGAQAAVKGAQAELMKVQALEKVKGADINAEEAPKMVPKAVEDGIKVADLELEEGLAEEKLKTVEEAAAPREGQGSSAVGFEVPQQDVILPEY
# Tyrosine-protein kinase Lck (Homo sapiens), sequence (P06239 2-509 limits assumed): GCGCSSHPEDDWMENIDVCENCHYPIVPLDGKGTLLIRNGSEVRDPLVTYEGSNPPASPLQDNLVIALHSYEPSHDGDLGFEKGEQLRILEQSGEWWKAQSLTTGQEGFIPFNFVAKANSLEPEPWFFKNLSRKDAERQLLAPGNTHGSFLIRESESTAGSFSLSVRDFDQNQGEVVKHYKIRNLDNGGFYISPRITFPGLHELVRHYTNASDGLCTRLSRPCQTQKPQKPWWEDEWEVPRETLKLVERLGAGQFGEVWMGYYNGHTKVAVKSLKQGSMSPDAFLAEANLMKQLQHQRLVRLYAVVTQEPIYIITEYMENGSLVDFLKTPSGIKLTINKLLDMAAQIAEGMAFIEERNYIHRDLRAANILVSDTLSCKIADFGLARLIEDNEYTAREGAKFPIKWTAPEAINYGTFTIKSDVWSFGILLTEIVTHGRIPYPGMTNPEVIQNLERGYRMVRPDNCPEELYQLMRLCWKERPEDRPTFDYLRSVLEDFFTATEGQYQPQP
# Tyrosine-protein kinase ZAP-70 (Homo sapiens), sequence (P43403 whole entry): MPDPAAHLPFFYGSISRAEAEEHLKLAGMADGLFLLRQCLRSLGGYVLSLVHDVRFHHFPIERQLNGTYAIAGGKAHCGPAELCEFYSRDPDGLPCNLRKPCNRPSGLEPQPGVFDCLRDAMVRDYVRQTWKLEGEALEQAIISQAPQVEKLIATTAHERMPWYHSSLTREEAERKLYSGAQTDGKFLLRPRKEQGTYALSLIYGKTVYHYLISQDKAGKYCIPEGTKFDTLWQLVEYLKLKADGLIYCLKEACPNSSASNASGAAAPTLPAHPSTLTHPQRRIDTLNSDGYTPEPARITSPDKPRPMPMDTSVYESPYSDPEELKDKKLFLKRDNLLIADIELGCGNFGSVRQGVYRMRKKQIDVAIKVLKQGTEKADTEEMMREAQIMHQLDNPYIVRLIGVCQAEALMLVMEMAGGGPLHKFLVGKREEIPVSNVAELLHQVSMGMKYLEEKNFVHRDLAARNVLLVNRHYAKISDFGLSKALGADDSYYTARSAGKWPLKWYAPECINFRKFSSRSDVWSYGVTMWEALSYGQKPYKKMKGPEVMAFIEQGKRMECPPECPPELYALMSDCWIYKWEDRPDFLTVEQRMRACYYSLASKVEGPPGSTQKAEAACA
# Tyrosine-protein kinase Fyn (Homo sapiens), sequence (P06241 2-537 limits assumed): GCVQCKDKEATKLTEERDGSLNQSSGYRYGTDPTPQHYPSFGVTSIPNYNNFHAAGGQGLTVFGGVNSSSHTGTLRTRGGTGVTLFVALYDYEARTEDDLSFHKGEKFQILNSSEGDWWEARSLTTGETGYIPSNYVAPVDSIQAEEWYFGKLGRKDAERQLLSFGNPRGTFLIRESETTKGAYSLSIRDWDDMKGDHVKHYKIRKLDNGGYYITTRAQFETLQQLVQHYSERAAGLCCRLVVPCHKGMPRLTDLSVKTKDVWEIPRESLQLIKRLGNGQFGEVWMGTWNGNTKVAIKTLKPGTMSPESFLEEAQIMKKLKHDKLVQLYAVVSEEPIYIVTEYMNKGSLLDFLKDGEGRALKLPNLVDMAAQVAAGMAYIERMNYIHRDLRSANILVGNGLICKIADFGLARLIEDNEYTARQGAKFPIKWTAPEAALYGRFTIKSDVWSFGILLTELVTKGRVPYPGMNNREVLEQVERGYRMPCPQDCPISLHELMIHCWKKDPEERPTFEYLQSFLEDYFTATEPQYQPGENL
# Tyrosine-protein kinase Lyn (Homo sapiens), sequence (P07948 2-512 limits assumed): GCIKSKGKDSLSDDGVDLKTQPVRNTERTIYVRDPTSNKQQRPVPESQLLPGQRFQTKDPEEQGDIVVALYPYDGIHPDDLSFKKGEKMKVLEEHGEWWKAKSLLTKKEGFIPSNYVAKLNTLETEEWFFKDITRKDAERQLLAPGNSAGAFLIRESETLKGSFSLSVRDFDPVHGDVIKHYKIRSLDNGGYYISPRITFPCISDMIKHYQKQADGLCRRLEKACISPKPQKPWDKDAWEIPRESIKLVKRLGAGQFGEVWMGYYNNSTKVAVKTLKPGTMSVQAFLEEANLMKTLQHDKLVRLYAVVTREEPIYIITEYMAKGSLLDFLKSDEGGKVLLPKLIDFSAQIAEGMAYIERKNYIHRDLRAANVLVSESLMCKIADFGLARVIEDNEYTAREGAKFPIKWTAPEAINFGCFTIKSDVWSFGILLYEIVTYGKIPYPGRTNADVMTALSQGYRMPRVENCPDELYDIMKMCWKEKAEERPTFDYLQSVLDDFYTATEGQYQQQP
# Mitogen-activated protein kinase 9 (Homo sapiens), sequence (P45984 whole entry, looked up): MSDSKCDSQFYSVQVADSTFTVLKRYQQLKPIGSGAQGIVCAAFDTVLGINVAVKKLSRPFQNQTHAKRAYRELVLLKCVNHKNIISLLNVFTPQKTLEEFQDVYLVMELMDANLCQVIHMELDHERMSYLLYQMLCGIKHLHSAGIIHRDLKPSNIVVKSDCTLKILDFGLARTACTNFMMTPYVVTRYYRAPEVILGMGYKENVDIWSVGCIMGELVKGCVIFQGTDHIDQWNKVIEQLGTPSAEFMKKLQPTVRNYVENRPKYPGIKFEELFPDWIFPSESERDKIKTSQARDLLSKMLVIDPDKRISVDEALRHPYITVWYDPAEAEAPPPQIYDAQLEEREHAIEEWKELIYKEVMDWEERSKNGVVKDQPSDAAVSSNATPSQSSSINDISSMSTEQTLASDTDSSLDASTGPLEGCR
compound,measurement,setting,value
O=C1NC(=O)/C(=C/c2ccc(-c3ccc(F)cc3O)o2)S1,Activity,[1],98%
same,Activity,[2],83%
same,Activity,[3],91%
same,Activity,[4],96%
same,Activity,[5],109%
same,Activity,[6],97%
same,Activity,[7],104%
same,Activity,[8],159%
same,pIC50,[9],5.33
same,Activity,[10],101%
same,Activity,[11],103%
same,pIC50,[12],4.70
same,Activity,[13],98%
same,Activity,[14],92%
same,Cmax,[15],11400 ng/mL
same,Activity,[16],89%
same,Activity,[17],89%
same,Activity,[18],93%
same,Activity,[19],74%
same,Activity,[20],111%
same,Activity,[21],66%
same,Activity,[22],77%
